Assays:
[1] = Antioxidant activity assessed as AAPH-induced peroxyl radical scavenging activity by oxygen radical absorbance assay; format: physicochemical
Summary of the method: (§1)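 Peroxyl radical scavenging measured by ORAC, a hydrogen atom transfer assay. Compounds tested at 1-10 µM. Values expressed as µM Trolox equivalents (TE).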

[2] = Antioxidant activity assessed as AAPH-induced peroxyl radical scavenging activity at 10 uM by oxygen radical absorbance assay relative to trolox; format: physicochemical; summary of the method: as §1
RAW264.7 [3] = assay: Antiosteoporotic activity in mouse RAW264.7 cells assessed as inhibition of RANKL-induced osteoclast formation at 10 uM after 5 days by TRAP assay relative to untreated control; format: functional; design: scale not given: the % may be the effect or the level left
Summary of the method: (§2)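 RAW 264.7 pre-osteoclast cells induced to form osteoclasts with RANKL. Compounds tested at concentrations up to 10 µM. TRAP activity is expressed as percent of the untreated control, as mean ± SD with n = 3. The untreated control (C) and the RANKL-treated control (TC) are both included.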

RAW264.7 [4] = assay: Antiosteoporotic activity in mouse RAW264.7 cells assessed as inhibition of RANKL-induced osteoclast formation after 5 days by TRAP assay relative to untreated control; format: functional, cell-based; summary of the method: as §2
[5] = Antioxidant activity assessed as reduction of Cu2+ to Cu+ at 10 uM by reduction assay relative to trolox; format: physicochemical
Summary of the method: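 Single electron transfer reducing-capacity assay measuring reduction of Cu2+ ions. Compounds tested at up to 10.0 µM. Values expressed as µM Trolox equivalents, as mean ± SD of three measurements.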

## COc1cc([C@H]2OC[C@H]3[C@@H]2CO[C@@H]3c2ccc(O[C@@H]3O[C@H](CO)[C@@H](O)[C@H](O)[C@H]3O)c(OC)c2)ccc1O
[1]
  Activity: Dose-dependent effect

## O=c1c(-c2ccc(O)cc2)coc2cc(O[C@@H]3O[C@H](CO)[C@@H](O)[C@H](O)[C@H]3O)ccc12 [DAIDZIN]
[1]
  Activity: Dose-dependent effect
[2]
  Ratio: > 20

## COc1cc([C@H]2OC[C@H]3[C@@H]2CO[C@@H]3c2cc(OC)c(O[C@@H]3O[C@H](CO)[C@@H](O)[C@H](O)[C@H]3O)c(OC)c2)cc(OC)c1O[C@@H]1O[C@H](CO)[C@@H](O)[C@H](O)[C@H]1O [LIRIODENDRIN]
RAW264.7 [3]
  Activity: 106.05%
RAW264.7 [4]
  Activity: Dose-dependent effect
[1]
  Activity: Dose-dependent effect

## COc1cc(O)c2c(=O)c(-c3ccc(O[C@@H]4O[C@H](CO)[C@@H](O)[C@H](O)[C@H]4O)cc3)coc2c1
[1]
  Activity: Dose-dependent effect

## COc1cc(/C=C/CO)ccc1O[C@@H]1O[C@H](CO)[C@@H](O)[C@H](O)[C@H]1O [CONIFERIN]
[1]
  Activity: Dose-dependent effect

## CC(C)=CCc1c(O)ccc(C(=O)/C=C/c2ccc(O)cc2)c1O [ISOBAVACHALCONE]
[1]
  Activity: Dose-dependent effect
[2]
  Ratio: > 20

## C=CCc1ccc(O[C@@H]2O[C@H](CO)[C@@H](O)[C@H](O)[C@H]2O)c(OC)c1 [CITRUSIN C]
RAW264.7 [3]
  Activity: 100.93%
RAW264.7 [4]
  Activity: Dose-dependent effect
[1]
  Activity: Dose-dependent effect

## O=C(c1ccc(O)cc1O[C@@H]1O[C@H](CO)[C@@H](O)[C@H](O)[C@H]1O)[C@H](O)Cc1ccc(O)cc1
[1]
  Activity: Dose-dependent effect

## CC1=CC(=O)CC(C)(C)[C@H]1CC[C@@H](C)O[C@@H]1O[C@H](CO)[C@@H](O)[C@H](O)[C@H]1O
[1]
  Activity: Dose-dependent effect

## COc1cc([C@H]2OC[C@H]3[C@@H]2CO[C@@H]3c2cc(OC)c(OC)c(OC)c2)cc(OC)c1O
[5]
  Ratio: 23.44
[1]
  Activity: Dose-dependent effect

## COC(=O)/C=C\c1ccc(O)c(CC=C(C)C)c1
RAW264.7 [3]
  Activity: 85.05%
RAW264.7 [4]
  Activity: Dose-dependent effect
[1]
  Activity: Dose-dependent effect

## O=c1oc2cc(O)ccc2c2oc3cc(O)ccc3c12 [COUMESTROL]
[1]
  Activity: Dose-dependent effect

## O=c1c(-c2ccc(O)cc2)coc2cc(O[C@@H]3O[C@H](CO)[C@@H](O)[C@H](O)[C@H]3O)cc(O)c12 [GENISTIN]
[1]
  Activity: Dose-dependent effect
[2]
  Ratio: 26.55

## OC[C@H]1O[C@@H](Oc2ccc3c(c2)OC[C@@]2(O)c4ccc(O)cc4O[C@@H]32)[C@H](O)[C@@H](O)[C@@H]1O
[1]
  Activity: Dose-dependent effect
[2]
  Ratio: > 20

## O=c1c(-c2ccc(O[C@@H]3O[C@H](CO)[C@@H](O)[C@H](O)[C@H]3O)cc2)coc2cc(O)ccc12
RAW264.7 [3]
  Activity: 104.77%
RAW264.7 [4]
  Activity: Dose-dependent effect
[1]
  Activity: Dose-dependent effect
[2]
  Ratio: > 20

— ChEMBL document CHEMBL3352099, “Anti-osteoporotic and antioxidant activities of chemical constituents of the aerial parts of Ducrosia ismaelis” (Bioorg Med Chem Lett, 2014)
